Experimental data: ChEMBL document CHEMBL3120048 (J Med Chem, 2014)
pEC50, pIC50: −log10 of the molar value. Calls of active or inactive are those of the source. The calls are words filed in the database; no cut-off is given here.

species on record: Homo sapiens; test: Inhibition of DNA polymerase-alpha (unknown origin); conditions: not given

In the case of `Cn1c(C2(NC(=O)c3ccc4c(C5CCCC5)c(-c5ncc(Br)cn5)n(C)c4c3)CCC2)nc2ccc(/C=C/C(=O)O)cc21` [DELEOBUVIR], the inhibition was “inactive”.

biological target: DNA polymerase beta (Homo sapiens) (UniProt P06746); test: Inhibition of DNA polymerase-beta (unknown origin); conditions: not given

For `Cn1c(C2(NC(=O)c3ccc4c(C5CCCC5)c(-c5ncc(Br)cn5)n(C)c4c3)CCC2)nc2ccc(/C=C/C(=O)O)cc21` [DELEOBUVIR], the inhibition was “inactive”.

species on record: Homo sapiens; test: Inhibition of DdRp-2 (unknown origin); conditions: not given

For `Cn1c(C2(NC(=O)c3ccc4c(C5CCCC5)c(-c5ncc(Br)cn5)n(C)c4c3)CCC2)nc2ccc(/C=C/C(=O)O)cc21` [DELEOBUVIR], the inhibition was “inactive”.

system: Enterovirus C; test: Inhibition of poliovirus RdRp; conditions: not given

For `Cn1c(C2(NC(=O)c3ccc4c(C5CCCC5)c(-c5ncc(Br)cn5)n(C)c4c3)CCC2)nc2ccc(/C=C/C(=O)O)cc21` [DELEOBUVIR], the inhibition was “inactive”.

system: Hepatitis C virus; test: Antiviral activity against Hepatitis C virus Con1 genotype 1b expressing NS2-NS5B infected in human HuH7 cells after 72 hrs by luciferase reporter gene assay; format: functional, organism-based, Hepacivirus hominis; conditions: isolate Con1, Huh-7, 72 h
In short: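 Cells carrying a bicistronic luciferase reporter subgenomic replicon (Con1 GT-1b, NS2-NS5B coding region) were incubated with compound for 72 h. Relative luciferase levels were then read with Bright-Glo substrate, and EC50 values were derived from these readings.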

Point of comparison: `Cn1c(C2(NC(=O)c3ccc4c5c(n(C)c4c3)CCCC53CCCCC3)CCC2)nc2cc3cc(C(=O)O)sc3cc21`, pEC50 7.42. Against it:
- COc1ccc2c(c1)OCCn1c-2c(C2CCCCC2)c2ccc(C(=O)NC3(C(=O)Nc4ccc(/C=C/C(=O)O)cc4)CCC3)cc21 — 0.98 log units higher, 8.40
- O=C(O)COc1ccc2[nH]cc(C[C@H](NC(=O)c3ccc4c(c3)nc(-c3ccoc3)n4C3CCCCC3)C(=O)O)c2c1 — 3.23 log units lower, 4.19
- CCOc1cc(NC(=O)C2(NC(=O)c3ccc4c5c(n(C)c4c3)CCCC53CCCCC3)CCC2)ccc1/C=C/C(=O)O — 0.39 log units lower, 7.03
- O=C(O)/C=C/c1ccc(NC(=O)C2(NC(=O)c3ccc4c(c3)nc(-c3ccoc3)n4C3CCCCC3)CCNCC2)cc1 — 2.12 log units lower, 5.30
- Cn1c2c(c3ccc(C(=O)O)cc31)C1(CCCCC1)CCC2 — lower, < 4.96
- Cn1c(C2(NC(=O)c3ccc4c5c(n(C)c4c3)CCCC53CCCCC3)CCC2)nc2ccc(/C=C/C(=O)O)cc21 — within 0.2 log units, 7.31

system: not listed separately; test: Inhibition of HCV genotype 1b NS5Bdelta21 RNA dependent RNA polymerase expressed in Escherichia coli JM109 (DE3); design: species or system Hepatitis C virus subtype 1b; conditions: not given

Point of comparison: `Cn1c(C2(NC(=O)c3ccc4c(C5CCCC5)c(-c5ncc(Br)cn5)n(C)c4c3)CCC2)nc2ccc(/C=C/C(=O)O)cc21` [DELEOBUVIR], pIC50 7.30. Against it:
- COc1ccc2c(c1)OCCn1c-2c(C2CCCCC2)c2ccc(C(=O)NC3(C(=O)Nc4ccc(/C=C/C(=O)O)cc4)CCC3)cc21 — 1.05 log units lower, 6.25
- Cn1c(C(=O)O)cc2cc(NC(=O)C3(NC(=O)c4ccc5c(c4)nc(-c4ccoc4)n5C4CCCCC4)CCCNC3)ccc21 (single isomer, unassigned; enantiomer 2) — 0.22 log units lower, 7.08
- C[C@@H](NC(=O)c1ccc2c(n1)nc(-c1ccoc1)n2C1CCCCC1)C(=O)Nc1ccc(/C=C/C(=O)O)cc1 — 0.82 log units lower, 6.48
- Cc1c(C(=O)N[C@H](C)C(=O)Nc2ccc(/C=C/C(=O)O)cc2)ccc2c1nc(-c1ccoc1)n2C1CCCCC1 — 1.25 log units lower, 6.05
- C[C@@H](NC(=O)c1ccc2c(c1)nc(-c1ccoc1)n2C1CCCCC1)C(=O)Nc1ccc(/C=C/C(=O)O)cc1 — 0.24 log units lower, 7.06
- CCOc1cc(NC(=O)C2(NC(=O)c3ccc4c5c(n(C)c4c3)CCCC53CCCCC3)CCC2)ccc1/C=C/C(=O)O — 0.96 log units lower, 6.34
- O=C(O)/C=C/c1ccc(NC(=O)C2(NC(=O)c3ccc4c(c3)nc(-c3ccoc3)n4C3CCCCC3)CCNCC2)cc1 — within 0.2 log units, 7.37
- Cn1c(C(=O)O)cc2cc(NC(=O)C3(NC(=O)c4ccc5c(c4)nc(-c4ccoc4)n5C4CCCCC4)CCNCC3)ccc21 — within 0.2 log units, 7.26
- Cc1cc2c(cc1C(=O)N[C@H](C)C(=O)Nc1ccc(/C=C/C(=O)O)cc1)nc(-c1ccoc1)n2C1CCCCC1 — 1.90 log units lower, 5.40
- Cn1c2c(c3ccc(C(=O)O)cc31)C1(CCCCC1)CCC2 — 2.50 log units lower, 4.80
- Cn1c(C(=O)O)cc2cc(NC(=O)C3(NC(=O)c4ccc5c(c4)nc(-c4ccoc4)n5C4CCCCC4)CCCNC3)ccc21 (single isomer, unassigned; enantiomer 1) — 1.41 log units lower, 5.89
- Cn1c(C2(NC(=O)c3ccc4c5c(n(C)c4c3)CCCC53CCCCC3)CCC2)nc2cc3cc(C(=O)O)sc3cc21 — 0.84 log units lower, 6.46
- Cn1c(C2(NC(=O)c3ccc4c5c(n(C)c4c3)CCCC53CCCCC3)CCC2)nc2ccc(/C=C/C(=O)O)cc21 — 0.56 log units lower, 6.74

species on record: Homo sapiens; test: Inhibition of DNA polymerase-gamma (unknown origin); conditions: not given

In the case of `Cn1c(C2(NC(=O)c3ccc4c(C5CCCC5)c(-c5ncc(Br)cn5)n(C)c4c3)CCC2)nc2ccc(/C=C/C(=O)O)cc21` [DELEOBUVIR], the inhibition was “inactive”.
